In ChEMBL document CHEMBL1144781, “Identification of promiscuous small molecule activators in high-throughput enzyme activation screens” (J Med Chem, 2008):
Activity calls are given as the source filed them. The rule behind the calls is not given here.

Legend:
Caspase-2 = target: T1, Caspase-2 (Homo sapiens, UniProt P42575); assay: Activation of procaspase 2 after 24 hrs
T1 sequence (P42575 whole entry): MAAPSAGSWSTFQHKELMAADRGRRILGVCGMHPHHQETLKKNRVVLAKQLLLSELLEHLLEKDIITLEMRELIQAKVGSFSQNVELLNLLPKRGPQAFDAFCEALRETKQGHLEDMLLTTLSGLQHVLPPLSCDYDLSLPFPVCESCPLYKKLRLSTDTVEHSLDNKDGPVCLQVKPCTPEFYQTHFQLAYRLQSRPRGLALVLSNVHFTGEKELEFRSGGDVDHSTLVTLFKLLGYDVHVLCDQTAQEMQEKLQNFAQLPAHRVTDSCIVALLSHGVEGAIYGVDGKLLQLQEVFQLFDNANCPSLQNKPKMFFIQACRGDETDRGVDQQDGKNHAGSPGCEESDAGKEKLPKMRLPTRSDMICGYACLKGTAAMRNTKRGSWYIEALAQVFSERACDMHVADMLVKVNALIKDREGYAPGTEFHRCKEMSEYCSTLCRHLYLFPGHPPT

Caspase-3 (Homo sapiens) = target: T2, Caspase-3 (Homo sapiens) (UniProt P42574); assay: Activation of caspase 3 after 30 mins
T2 sequence (whole entry): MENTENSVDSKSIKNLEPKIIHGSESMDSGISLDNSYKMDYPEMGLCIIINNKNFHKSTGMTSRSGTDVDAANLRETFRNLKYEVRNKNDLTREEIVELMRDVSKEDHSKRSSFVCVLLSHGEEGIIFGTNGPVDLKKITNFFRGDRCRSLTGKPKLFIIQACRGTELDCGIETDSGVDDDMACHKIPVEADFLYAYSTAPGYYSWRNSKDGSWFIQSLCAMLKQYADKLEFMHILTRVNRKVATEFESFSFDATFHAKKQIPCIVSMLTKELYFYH

[1] = Activation of procaspase 2 in presence of BSA
[2] = Activation of alkaline phosphatase after 30 mins
Caspase-2 (Homo sapiens) [3] = target: T3, Caspase-2 (Homo sapiens) (UniProt P42575); assay: Increase in procaspase 2 activity after 16 hrs in presence of surfactant CHAPS
T3 sequence (whole entry): T1 sequence (P42575 whole entry)
Method in brief: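 Procaspase-2 was incubated with compound for 16 h in buffer containing CHAPS. Activity was then read by adding Ac-VDVAD-pNA substrate and monitoring absorbance at 405 nm.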

Caspase-2 (Homo sapiens) [4] = target: T3, Caspase-2 (Homo sapiens); assay: Increase in procaspase 2 activity after 30 mins in presence of surfactant CHAPS
Method in brief: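 Procaspase-2 was preincubated with compound for a short time (30 min) in CHAPS-containing buffer. Ac-VDVAD-pNA cleavage was then followed by absorbance at 405 nm.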

Structure (SMILES) | EC50 (Caspase-2) [µM] | Activity (Caspase-3 (Homo sapiens)) | further results
Cc1cc(NNC(=O)C(c2ccccc2)c2ccccc2)c2ccc(C)c(C)c2n1 | 50 |  | 
C[C@@H](CCC(=O)NCCC[N+](C)(C)CCCS(=O)(=O)[O-])[C@H]1CC[C@H]2[C@@H]3[C@H](O)C[C@@H]4C[C@H](O)CC[C@]4(C)[C@H]3C[C@H](O)[C@]12C |  | Active | Activity [1]: inactive
NCCCNCCNCCCN | 50 | Active | Activity [2]: Active
CN(C)CCNC(=O)COc1ccc(C23CC4CC(CC(C4)C2)C3)cc1 | 25 | Active | Activity (Caspase-2 (Homo sapiens) [3]): Active; Activity (Caspase-2 (Homo sapiens) [4]): inactive
CCCCCCCCCCNC(=O)CCC | 66 |  | 
CCCCCCCCCCCCCCCC[n+]1ccccc1 | 21 |  | 
CC1CCCN(CC(O)COc2ccc(C34CC5CC(CC(C5)C3)C4)cc2)C1 (stereo unspecified) | 25 | Active | 
NCCCNCCCCNCCCN [SPERMINE] | 8.5 | Active | 
